From ChEMBL document CHEMBL5647699, “Discovery of a chemical probe for PRDM9” (Nat Commun, 2019)
The source made the active and inactive calls. No cut-off for these calls is given here.

Assays:
CAL-85-1 = experiment: Cytotoxicity against human CAL-85-1 cells at upto 30 uM measured for 3 to 6 days by celltiter glo assay; type: functional, cell-based; conditions: time 3-6 day
[1] = biological target: Histone-lysine N-methyltransferase PRDM7 (Homo sapiens) (UniProt Q9NQW5); experiment: Binding affinity to PRDM7 (unknown origin) assessed as thermal stability by measuring change in melting temperature at 250 uM by SYPRO orange dye based differential scanning fluorimetry
Outline: (§1)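 DSF with 250 μM compound; proteins at 0.02 mg mL⁻¹ final in 0.1 M HEPES pH 7.5, 150 mM NaCl with 2 mM SAM; ΔTm (Tm ligand − Tm apo) above 2 °C taken as binding.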

MDA-MB-436 = experiment: Cytotoxicity against human MDA-MB-436 cells at upto 30 uM measured for 3 to 6 days by celltiter glo assay; type: functional, cell-based; conditions: time 3-6 day
RPMI-8226 = experiment: Cytotoxicity against human RPMI-8226 cells at upto 30 uM measured for 3 to 6 days by celltiter glo assay; type: functional, cell-based; conditions: time 3-6 day
[2] = biological target: Histone-lysine N-methyltransferase PRDM9 (Homo sapiens) (UniProt Q9NQV7); experiment: Inhibition of PRDM9 (unknown origin) in presence of SAH
[3] = biological target: Alpha-2B adrenergic receptor (Homo sapiens) (UniProt P18089); experiment: Agonist activity at adrenergic alpha 2b receptor (unknown origin) by Glo Sensor assay; type: functional
HEK-293T [4] = experiment: Cytotoxicity against HEK293T cells at 3 uM measured after 24 hrs by IncuCyte zoom live-cell imaging analysis; type: toxicity, cell-based; conditions: human
Outline: (§2)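 HEK293T cells seeded, treated next day with compound for 1 day; cell number counted by live-cell imaging after Vybrant DyeCycle Green staining; mean ± sd, n = 3.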

HCC1143 = experiment: Cytotoxicity against human HCC1143 cells at upto 30 uM measured for 3 to 6 days by celltiter glo assay; type: functional, cell-based; conditions: time 3-6 day
[5] = biological target: Histone-lysine N-methyltransferase PRDM9 (Homo sapiens) (UniProt Q9NQV7); experiment: Inhibition of FLAG tagged PRDM9 transfected in HEK293T cells assessed as reduction in trimethylation of endogenous H3K4 measured after 20 hrs by Western blot analysis; type: cell-based; conditions: dose <= 10.0 µM
HEK-293T [6] = experiment: Cytotoxicity against HEK293T cells at 10 uM measured after 4 days by IncuCyte zoom live-cell imaging analysis; type: toxicity, cell-based; conditions: human, 96 h, time 4 day
[7] = biological target: Histamine H3 receptor (Homo sapiens) (UniProt Q9Y5N1); experiment: Agonist activity at Histamine H3 (unknown origin) by Glo Sensor assay; type: functional
[8] = biological target: Mu-type opioid receptor (Homo sapiens) (UniProt P35372); experiment: Antagonist activity against MOR receptor (unknown origin) by Glo Sensor assay; type: functional
HCC1806 = experiment: Cytotoxicity against human HCC1806 cells at upto 30 uM measured for 3 to 6 days by celltiter glo assay; type: functional, cell-based; conditions: time 3-6 day
[9] = biological target: Histone-lysine N-methyltransferase PRDM9 (Homo sapiens) (UniProt Q9NQV7); experiment: Binding affinity to PRDM9 (unknown origin) assessed as thermal stability by measuring change in melting temperature at 250 uM by SYPRO orange dye based differential scanning fluorimetry; outline: as §1
Spermatocyte [10] = experiment: Induction of meiotic defect in wild type mouse spermatocyte assessed as effect on paring of chromosomal homolog by SYCP1/SYCP3 staining based immunofluorescence assay; type: functional, cell-based
[11] = biological target: Histone-lysine N-methyltransferase PRDM9 (Homo sapiens) (UniProt Q9NQV7); experiment: Inhibition of FLAG tagged PRDM9 transfected in HEK293T cells assessed as reduction in trimethylation of ectopic H3K4 measured after 20 hrs by Western blot analysis; type: cell-based; conditions: dose <= 10.0 µM
HEK-293T [12] = experiment: Cytotoxicity against HEK293T cells at 10 uM measured after 24 hrs by IncuCyte zoom live-cell imaging analysis; type: toxicity, cell-based; conditions: human; outline: as §2
[13] = biological target: Histone-lysine N-methyltransferase PRDM9 (Homo sapiens) (UniProt Q9NQV7); experiment: Binding affinity to PRDM9 (unknown origin) (195 to 415 residues) at 20 uM measured at 60 to 120 secs in presence of SAH by surface plasmon resonance assay; conditions: time 60-120 sec
HEK-293T [14] = experiment: Cytotoxicity against HEK293T cells at 3 uM measured after 4 days by IncuCyte zoom live-cell imaging analysis; type: toxicity, cell-based; conditions: human, 96 h, time 4 day
[15] = biological target: Alpha-2B adrenergic receptor (Homo sapiens) (UniProt P18089); experiment: Antagonist activity against adrenergic alpha 2b receptor (unknown origin) by Glo Sensor assay; type: functional
[16] = biological target: Mu-type opioid receptor (Homo sapiens) (UniProt P35372); experiment: Agonist activity at MOR receptor (unknown origin) by Glo Sensor assay; type: functional
[17] = biological target: Histone-lysine N-methyltransferase PRDM9 (Homo sapiens) (UniProt Q9NQV7); experiment: Inhibition of PRDM9 (unknown origin) at 1 to 10 uM; conditions: dose 1-10 µM
[18] = biological target: Histone-lysine N-methyltransferase PRDM9 (Homo sapiens) (UniProt Q9NQV7); experiment: Inhibition of FLAG tagged PRDM9 transfected in human MCF7 cells cotransfected with H3-GFP assessed as inhibition of trimethylation H3K4 at upto 10 uM measured after 20 hrs by Western blot analysis; type: cell-based
SK-MM-2 = experiment: Cytotoxicity against human SK-MM-2 cells at upto 30 uM measured for 3 to 6 days by celltiter glo assay; type: functional, cell-based; conditions: time 3-6 day
[19] = tested on: Histone-lysine N-methyltransferase PRDM9 (Homo sapiens), Q9NQV7 [UNDEFINED MUTATION]; experiment: Inhibition of PRDM9 mutant (unknown origin) expressed in […] cells assessed as reduction in H3k4me3 expression at TSS region of endogenous chromatin at 2.5 to 10 uM measured after 48 hrs by ChIP qPCR analysis; type: cell-based; conditions: HEK293T, dose 2.5-10 µM
Outline: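 HEK293T cells transfected with empty vector, wild-type or catalytically dead PRDM9 and treated with 0.1% DMSO or compound for 48 h; formaldehyde fixed, sonicated chromatin (50 μg) immunoprecipitated with anti-H3K4me3 or anti-H3; qPCR at PRDM9-bound and control loci; mean ± s.d. of technical replicates, representative of two experiments.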

[20] = biological target: Muscarinic acetylcholine receptor M2 (Homo sapiens) (UniProt P08172); experiment: Agonist activity at muscarinic M2 receptor (unknown origin) by Glo Sensor assay; type: functional
MCF7 = experiment: Cytotoxicity against human MCF7 cells assessed as reduction in cell viability at 10 uM measured on day 5 by IncuCyte zoom live-cell imaging analysis; type: functional, cell-based; conditions: time 5.0 day
Outline: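 MCF7 cells seeded, treated next day with 10 μM compound in a 5-day proliferation assay; cell number counted by live-cell imaging after Vybrant DyeCycle Green staining.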

[21] = biological target: Muscarinic acetylcholine receptor M2 (Homo sapiens) (UniProt P08172); experiment: Antagonist activity against muscarinic M2 receptor (unknown origin) by Glo Sensor assay; type: functional
Spermatocyte [22] = experiment: Induction of meiotic defect in wild type mouse spermatocyte assessed as non homologous synapsis by SYCP1/SYCP3 staining based immunofluorescence assay; type: functional, cell-based

Chain of Histone-lysine N-methyltransferase PRDM9 (Homo sapiens) (Q9NQV7 whole entry, the tested form may be a part): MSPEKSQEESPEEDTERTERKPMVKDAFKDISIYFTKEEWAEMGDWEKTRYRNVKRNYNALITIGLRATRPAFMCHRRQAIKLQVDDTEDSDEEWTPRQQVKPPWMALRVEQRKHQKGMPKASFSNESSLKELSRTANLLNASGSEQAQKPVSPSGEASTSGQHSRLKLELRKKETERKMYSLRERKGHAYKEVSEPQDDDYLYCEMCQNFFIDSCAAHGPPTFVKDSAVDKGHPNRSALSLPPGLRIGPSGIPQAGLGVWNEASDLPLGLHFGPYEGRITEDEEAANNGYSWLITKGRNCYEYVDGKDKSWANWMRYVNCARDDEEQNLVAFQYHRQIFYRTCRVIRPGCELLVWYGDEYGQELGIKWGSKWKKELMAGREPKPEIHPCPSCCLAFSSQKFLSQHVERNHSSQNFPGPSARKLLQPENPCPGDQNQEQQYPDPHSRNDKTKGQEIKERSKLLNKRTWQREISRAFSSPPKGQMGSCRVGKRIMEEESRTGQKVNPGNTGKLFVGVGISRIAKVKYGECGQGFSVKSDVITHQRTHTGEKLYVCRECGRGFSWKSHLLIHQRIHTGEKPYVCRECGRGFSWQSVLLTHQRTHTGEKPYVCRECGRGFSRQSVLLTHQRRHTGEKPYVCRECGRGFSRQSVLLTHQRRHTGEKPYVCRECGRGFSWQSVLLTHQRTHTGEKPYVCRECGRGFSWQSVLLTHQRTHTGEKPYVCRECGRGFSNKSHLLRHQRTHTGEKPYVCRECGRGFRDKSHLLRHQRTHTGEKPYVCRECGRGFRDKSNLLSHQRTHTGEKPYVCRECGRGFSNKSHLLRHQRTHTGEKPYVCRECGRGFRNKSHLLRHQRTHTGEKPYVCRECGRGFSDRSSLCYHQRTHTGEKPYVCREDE
Chain of Mu-type opioid receptor (Homo sapiens) (P35372 whole entry): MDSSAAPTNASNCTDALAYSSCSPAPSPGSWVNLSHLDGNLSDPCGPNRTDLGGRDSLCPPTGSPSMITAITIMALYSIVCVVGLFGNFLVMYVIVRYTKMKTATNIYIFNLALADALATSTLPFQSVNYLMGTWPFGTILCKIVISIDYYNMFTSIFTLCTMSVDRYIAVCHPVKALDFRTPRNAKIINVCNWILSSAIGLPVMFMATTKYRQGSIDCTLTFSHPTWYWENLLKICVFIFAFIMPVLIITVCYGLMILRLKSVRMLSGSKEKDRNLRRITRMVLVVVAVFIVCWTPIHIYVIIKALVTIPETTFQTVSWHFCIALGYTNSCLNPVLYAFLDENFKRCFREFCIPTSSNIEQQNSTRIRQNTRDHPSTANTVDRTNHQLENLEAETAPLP
Chain of Muscarinic acetylcholine receptor M2 (Homo sapiens) (P08172 whole entry): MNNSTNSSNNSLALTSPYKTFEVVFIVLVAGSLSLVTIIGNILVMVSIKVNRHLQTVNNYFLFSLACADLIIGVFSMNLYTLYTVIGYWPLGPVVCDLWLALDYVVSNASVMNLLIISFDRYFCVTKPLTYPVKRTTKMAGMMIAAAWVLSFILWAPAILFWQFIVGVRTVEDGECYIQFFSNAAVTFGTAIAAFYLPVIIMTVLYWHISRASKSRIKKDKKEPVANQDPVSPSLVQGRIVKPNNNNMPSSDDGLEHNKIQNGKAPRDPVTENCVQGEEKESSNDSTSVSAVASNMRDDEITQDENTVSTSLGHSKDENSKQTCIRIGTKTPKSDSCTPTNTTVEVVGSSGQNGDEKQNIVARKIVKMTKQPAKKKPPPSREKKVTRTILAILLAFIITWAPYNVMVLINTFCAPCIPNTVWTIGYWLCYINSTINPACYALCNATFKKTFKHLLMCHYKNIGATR
Chain of Alpha-2B adrenergic receptor (Homo sapiens) (P18089 whole entry): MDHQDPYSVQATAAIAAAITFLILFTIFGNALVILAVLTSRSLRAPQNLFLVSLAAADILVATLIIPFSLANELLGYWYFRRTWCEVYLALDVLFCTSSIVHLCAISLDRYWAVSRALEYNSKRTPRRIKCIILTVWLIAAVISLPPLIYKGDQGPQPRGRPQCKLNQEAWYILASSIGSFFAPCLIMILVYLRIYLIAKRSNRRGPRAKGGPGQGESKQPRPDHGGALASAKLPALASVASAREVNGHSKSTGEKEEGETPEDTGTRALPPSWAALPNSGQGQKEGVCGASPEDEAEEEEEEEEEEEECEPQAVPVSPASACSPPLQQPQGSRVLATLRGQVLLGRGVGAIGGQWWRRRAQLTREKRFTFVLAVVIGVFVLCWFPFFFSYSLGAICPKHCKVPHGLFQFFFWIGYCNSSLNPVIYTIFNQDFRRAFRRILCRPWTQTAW
Chain of Histone-lysine N-methyltransferase PRDM7 (Homo sapiens) (Q9NQW5 whole entry): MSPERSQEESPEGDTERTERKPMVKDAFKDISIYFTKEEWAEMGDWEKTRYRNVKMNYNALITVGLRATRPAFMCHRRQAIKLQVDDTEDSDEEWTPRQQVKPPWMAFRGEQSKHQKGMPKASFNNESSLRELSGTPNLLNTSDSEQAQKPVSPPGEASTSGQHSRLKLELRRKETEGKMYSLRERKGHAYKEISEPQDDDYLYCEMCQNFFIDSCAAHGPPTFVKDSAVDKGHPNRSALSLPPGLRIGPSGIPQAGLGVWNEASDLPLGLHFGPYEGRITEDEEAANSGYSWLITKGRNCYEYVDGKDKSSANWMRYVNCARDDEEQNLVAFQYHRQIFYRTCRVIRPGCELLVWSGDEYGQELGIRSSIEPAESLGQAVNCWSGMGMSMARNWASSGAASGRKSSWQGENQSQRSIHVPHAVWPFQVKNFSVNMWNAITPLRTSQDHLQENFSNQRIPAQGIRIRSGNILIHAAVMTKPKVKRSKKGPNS
Chain of Histamine H3 receptor (Homo sapiens) (Q9Y5N1 whole entry): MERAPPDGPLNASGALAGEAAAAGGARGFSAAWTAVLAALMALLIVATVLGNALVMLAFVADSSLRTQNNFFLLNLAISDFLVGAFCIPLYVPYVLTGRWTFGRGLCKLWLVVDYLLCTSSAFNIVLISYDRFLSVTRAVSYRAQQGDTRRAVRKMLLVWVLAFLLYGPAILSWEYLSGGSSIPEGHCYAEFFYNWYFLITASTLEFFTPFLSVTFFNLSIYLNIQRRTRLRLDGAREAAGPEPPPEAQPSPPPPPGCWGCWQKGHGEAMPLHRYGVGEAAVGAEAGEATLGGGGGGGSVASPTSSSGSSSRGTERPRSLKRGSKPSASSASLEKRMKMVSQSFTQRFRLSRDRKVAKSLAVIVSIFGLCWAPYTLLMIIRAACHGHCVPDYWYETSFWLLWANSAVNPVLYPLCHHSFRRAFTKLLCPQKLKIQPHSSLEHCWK
Chain of Histone-lysine N-methyltransferase PRDM9 (Homo sapiens), Q9NQV7 [UNDEFINED MUTATION] (Q9NQV7 whole entry, looked up, change not shown): as the sequence (Q9NQV7 whole entry, the tested form may be a part) above

`COc1cc(OC)cc(-c2noc(N3CCN(C)C4(CCN(c5ccnc(C)c5)CC4)C3)n2)c1` was tested, and the Activity (CAL-85-1) was “inactive”, the ΔTm [1] was over 2 °C and the Activity (MDA-MB-436) was “inactive”. For the same molecule, the Activity (RPMI-8226) was “inactive”, the inhibition [2] was “inactive” and the Activity [3] was “inactive”. For the same molecule, the Activity (HEK-293T [4]) was “Non-Toxic”, the Activity (HCC1143) was “inactive” and the inhibition [5] was “Dose-Dependent Effect”. For the same molecule, the Activity (HEK-293T [6]) was “Toxic”, the Activity [7] was “inactive” and the Activity [8] was “inactive”. For the same molecule, the Activity (HCC1806) was “inactive”, the ΔTm [9] was over 2 °C and the Activity (Spermatocyte [10]) was “Active”. For the same molecule, the inhibition [11] was “Dose-Dependent Effect”, the Activity (HEK-293T [12]) was “Toxic” and the Activity [13] was “inactive”. For the same molecule, the Activity (HEK-293T [14]) was “Non-Toxic”, the Activity [15] was “inactive” and the Activity [16] was “inactive”. The inhibition [17] was “Active”, the inhibition [18] was “Active” and the Activity (SK-MM-2) was “inactive”. The inhibition [19] was “inactive”, the Activity [20] was “inactive” and the Activity (MCF7) was “inactive”. For the same molecule, the Activity [21] was “inactive” and the Activity (Spermatocyte [22]) was “Active”.
